Results as given in ChEMBL document CHEMBL1629660, “Pharmacodynamics of tigecycline against phenotypically diverse Staphylococcus aureus isolates in a murine thigh model” (Antimicrob Agents Chemother, 2009).

Tests used:
[1] = Cmax in neutropenic ICR mouse infected with Staphylococcus aureus ATCC 29213 at 25 mg/kg, sc by HPLC; type: ADME, organism-based; design: dose 25 mg/kg, route subcutaneous; settings: in vivo
In short: (§1)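 Neutropenic female ICR mice (cyclophosphamide 150 and 100 mg/kg ip, 4 days and 1 day before inoculation), both thighs inoculated im with ~10^7 CFU/ml of ATCC 29213. Single sc doses of 50, 25, 12.5 or 6.25 mg/kg. Cardiac blood taken from groups of six at 8–12 times over 0.5–24 h. Serum measured by HPLC (linear 0.05–5 µg/ml). Two-compartment fit by nonlinear least squares; AUC by trapezoidal rule.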

[2] = Tmax in neutropenic ICR mouse infected with Staphylococcus aureus ATCC 29213 at 50 mg/kg, sc by HPLC; type: ADME, organism-based; design: dose 50 mg/kg, route subcutaneous; settings: in vivo; in short: as §1
[3] = Tmax in neutropenic ICR mouse infected with Staphylococcus aureus ATCC 29213 at 12.5 mg/kg, sc by HPLC; type: ADME, organism-based; design: dose 12.5 mg/kg, route subcutaneous; settings: in vivo; in short: as §1
[4] = AUC (0 to 24 hrs) in neutropenic ICR mouse infected with Staphylococcus aureus ATCC 29213 at 12.5 mg/kg, sc by HPLC; type: ADME, organism-based; design: time < 24 hr, dose 12.5 mg/kg, route subcutaneous; settings: plasma; in short: as §1
[5] = Protein binding in methicillin-sensitive Staphylococcus aureus ATCC 29213-infected neutropenic ICR mouse serum at 12.5 mg/kg, sc by HPLC; type: ADME, organism-based; design: dose 12.5 mg/kg, route subcutaneous; settings: read-out: PB (converted)
[6] = Protein binding in methicillin-sensitive Staphylococcus aureus ATCC 29213-infected neutropenic ICR mouse serum at 6.25 mg/kg, sc by HPLC; type: ADME, organism-based; design: dose 6.25 mg/kg, route subcutaneous; settings: read-out: PB (converted)
[7] = system: Serum; assay: fAUC in serum of methicillin-sensitive Staphylococcus aureus ATCC 29213-infected neutropenic ICR mouse at 1.56 to 400 mg/kg, sc by HPLC; type: ADME, organism-based; design: dose 1.56-400 mg/kg, route subcutaneous; settings: in vivo
[8] = system: Staphylococcus aureus; assay: Antimicrobial activity against hospital-acquired methicillin-resistant Staphylococcus aureus isolate 56 infected in neutropenic ICR mouse assessed as decrease in bacterial density at 1.56 to 400 mg/kg, sc after 24 hrs; type: functional; settings: dose mg/kg 1.56-400; route subcutaneous
In short: (§2)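 Female ICR mice (~25 g) made neutropenic with cyclophosphamide 150 and 100 mg/kg ip, 4 and 1 days before infection. Each thigh inoculated im with 0.1 ml of ~10^7 CFU/ml from an overnight subculture. Tigecycline sc (0.2 ml) given 2 h later as single or multiple doses of 1.56–50 mg/kg, 1.56–400 mg/kg/day, 3 mice/group. Saline-injected controls. Thighs harvested at 24 h, homogenized in saline, plated on blood agar; log10 CFU change vs 0-h controls.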

[9] = fAUC/MIC in methicillin-sensitive Staphylococcus aureus ATCC 25923-infected neutropenic ICR mouse at 80% effective exposure index; type: functional
[10] = fAUC/MIC in community acquired methicillin-resistant Staphylococcus aureus isolate 144-infected neutropenic ICR mouse at 80% effective exposure index; type: functional
In short: (§3)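 Single-dose serum PK in infected neutropenic mice (sc 6.25–50 mg/kg; HPLC; two-compartment fit; AUC by trapezoidal rule; lower doses simulated). Free fraction from ultrafiltration of spiked mouse serum, in triplicate. Free exposures divided by modal MIC and plotted against 24-h log10 CFU change with a sigmoidal Emax model; EI50, EI80 and stasis values read from the fitted curves.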

[11] = fAUC/MIC in methicillin-sensitive Staphylococcus aureus ATCC 25923-infected neutropenic ICR mouse at 50% effective exposure index; type: functional
[12] = fAUC/MIC in hospital-acquired methicillin-resistant Staphylococcus aureus isolate 56-infected neutropenic ICR mouse at 50% effective exposure index; type: functional; in short: as §3
[13] = fAUC/MIC in hospital-acquired methicillin-resistant Staphylococcus aureus isolate 152-infected neutropenic ICR mouse at 50% effective exposure index; type: functional; in short: as §3
[14] = fAUC/MIC in community acquired methicillin-resistant Staphylococcus aureus isolate 156-infected neutropenic ICR mouse at 50% effective exposure index; type: functional; in short: as §3
[15] = fAUC/MIC in hospital-acquired methicillin-resistant Staphylococcus aureus isolate 56-infected neutropenic ICR mouse at stasis dose; type: functional; in short: as §3
[16] = fAUC/MIC in community acquired methicillin-resistant Staphylococcus aureus isolate 147-infected neutropenic ICR mouse at stasis dose; type: functional; in short: as §3
[17] = system: Staphylococcus aureus; assay: Antimicrobial activity against methicillin-sensitive Staphylococcus aureus ATCC 25923 infected in neutropenic ICR mouse assessed as change in bacterial load after 24 hrs; type: functional; in short: as §2
[18] = system: Staphylococcus aureus; assay: Antimicrobial activity against hospital-acquired methicillin-resistant Staphylococcus aureus isolate 152 infected in neutropenic ICR mouse assessed as change in bacterial load after 24 hrs; type: functional; in short: as §2
[19] = system: Staphylococcus aureus; assay: Antimicrobial activity against community acquired methicillin-resistant Staphylococcus aureus isolate 147 infected in neutropenic ICR mouse assessed as change in bacterial load after 24 hrs; type: functional; in short: as §2
[20] = fAUC/MIC in community acquired methicillin-resistant Staphylococcus aureus isolate 156 infected-immunocompetent ICR mouse at 1.56 […], sc QD; type: functional
In short: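 Derived from neutropenic-mouse serum PK (HPLC, two-compartment fit) with ultrafiltration protein-binding correction, divided by modal MIC.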

[21] = fAUC/MIC in community acquired methicillin-resistant Staphylococcus aureus isolate 156 infected-immunocompetent ICR mouse at […], sc QD; type: functional
[22] = system: Staphylococcus aureus; assay: Antimicrobial activity against community acquired methicillin-resistant Staphylococcus aureus isolate 156 infected in neutropenic ICR mouse assessed as change in bacterial load at 3.13 […] after 24 hrs; type: functional; in short: as §2
[23] = system: Acinetobacter baumannii; assay: Antimicrobial activity against carbapenem-intermediate,-resistant Acinetobacter baumannii assessed as decrease in bacterial count at 0.7 times of MIC after 24 hrs by time kill analysis; type: functional
[24] = AUC in neutropenic ICR mouse infected with Staphylococcus aureus ATCC 29213 at 6.25 to 50 mg/kg, sc; type: ADME, organism-based; design: dose 6.25-50 mg/kg, route subcutaneous; settings: plasma; in short: as §1
[25] = r2 of fT>MIC in methicillin-sensitive Staphylococcus aureus ATCC 25923-infected neutropenic ICR mouse
[26] = r2 for fAUC/MIC in methicillin-sensitive Staphylococcus aureus ATCC 29213-infected neutropenic ICR mouse
[27] = r2 for fCmax/MIC in methicillin-sensitive Staphylococcus aureus ATCC 29213-infected neutropenic ICR mouse
[28] = r2 for fT>MIC in hospital-acquired methicillin-resistant Staphylococcus aureus isolate 56-infected neutropenic ICR mouse
[29] = r2 of fAUC/MIC in hospital-acquired methicillin-resistant Staphylococcus aureus isolate 56-infected neutropenic ICR mouse
[30] = r2 of fCmax/MIC in hospital-acquired methicillin-resistant Staphylococcus aureus isolate 152-infected neutropenic ICR mouse
[31] = r2 for fAUC/MIC in hospital-acquired methicillin-resistant Staphylococcus aureus isolate 152-infected neutropenic ICR mouse
[32] = r2 for fAUC/MIC in community acquired methicillin-resistant Staphylococcus aureus isolate 147-infected neutropenic ICR mouse

With `CN(C)c1cc(NC(=O)CNC(C)(C)C)c(O)c2c1C[C@H]1C[C@H]3[C@H](N(C)C)C(O)=C(C(N)=O)C(=O)[C@@]3(O)C(O)=C1C2=O` [TIGECYCLINE] the Cmax [1] was 5330 ng/mL, the Tmax [2] was 44.4 min and the Tmax [3] was 27 min. It also gave an AUC(0-t) at 24 h [4] of 9100 ng·h/mL, a fraction unbound [5] of 0.121 and a fraction unbound [6] of 0.188. The fAUC [7] was 200 ng·h/mL, the CFU [8] was 1.5 and the fAUC/MIC [9] was 7. The fAUC/MIC [10] was 3.2, the fAUC/MIC [11] was 5 and the fAUC/MIC [12] was 2.5. For the same compound, the fAUC/MIC [13] was 1.5, the fAUC/MIC [14] was 5.1 and the fAUC/MIC [15] was 2.5. For the same compound, the fAUC/MIC [16] was 1.7, the log10CFU/ml [17] was 1.4 and the log10CFU/ml [18] was 1.8. The log10CFU/ml [19] was 1.8, the fAUC/MIC [20] was 1.8 and the fAUC/MIC [21] was 3.6. The log10CFU/ml [22] was 0.5, the log10cfu [23] was 2 and the AUC [24] was 1200 ng·h/mL. For the same compound, the r2 [25] was 0.872%, the r2 [26] was 0.983 and the r2 [27] was 0.974. The r2 [28] was 0.341%, the r2 [29] was 0.957 and the r2 [30] was 0.953. It also gave a r2 [31] of 0.997 and a r2 [32] of 0.966.
